# NPY1 pot ag: NPY-Y1 receptor potentiators or agonists, primary screen, cell-based. activation, % at 3.6 µM. Neuropeptide Y receptor type 1 (Homo sapiens), P25929. 220,000 compounds, 0.37% hits. AID 1304, 2008. NPY-Y1 expressing cells, potentiator/agonist activation; in the data active = activation above about 33%, passing the limit was not always enough;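 note: cells stimulated with NPY at EC10 then isoproterenol at EC100; 0% = low agonist plus stimulus and 100% = saturating agonist plus stimulus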
# Target sequence (P25929 whole entry, looked up): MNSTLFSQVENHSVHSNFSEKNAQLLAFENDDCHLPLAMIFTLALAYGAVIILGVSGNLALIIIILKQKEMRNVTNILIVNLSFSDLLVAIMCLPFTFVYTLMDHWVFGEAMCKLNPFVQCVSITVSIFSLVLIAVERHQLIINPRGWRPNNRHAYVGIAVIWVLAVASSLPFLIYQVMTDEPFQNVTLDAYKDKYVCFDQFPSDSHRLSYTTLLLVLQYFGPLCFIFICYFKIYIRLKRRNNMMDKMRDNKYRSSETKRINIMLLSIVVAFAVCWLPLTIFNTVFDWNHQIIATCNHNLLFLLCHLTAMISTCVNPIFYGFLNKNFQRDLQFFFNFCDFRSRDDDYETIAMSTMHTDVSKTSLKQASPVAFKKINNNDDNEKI
# Measles CPE: compounds protecting cells from measles virus cytopathic effect, primary screen, measles RdRp inhibitor project, single point, MLSMR library, absorbance; Measles virus-infected cells, CPE protection; protection (pct of control), % at 4 µM; 140,000 compounds, 1.5% hits; in the data active = protection mostly above about 24%, no sharp cut-off; inactive = mostly below about 26%
# MDM2 E3 inh: MDM2-luciferase reporter signal enhancers, primary screen, MDM2 E3 ligase inhibitor project, cell-based, luminescence, 1536-well | cell-based MDM2 ubiquitination luciferase reporter, 2 h; 0 = plate control, 100 = twice control, blank-subtracted | signal enhancement, % at 5 µM | 210,000 compounds, 0.11% hits | AID 1230, 2008 | E3 ubiquitin-protein ligase Mdm2 (Homo sapiens), Q00987;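 active = signal enhancement of 30% or more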;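 note: luminescence tracks abundance of the self-degrading MDM2-luciferase fusion protein; higher signal means inhibition of MDM2 E3 ligase activity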
#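 Material: Stable MDM2–luciferase fusion reporter cells | Amount: 2000 cells seeded into each well | Dosing: One concentration, 5 µM, with 0.2% DMSO | Incubation: 4 h cell settling then 2 h compound exposure, 37 °C | Measured by: Luciferase luminescence | Read-out basis: % enhancement relative to plate controls after blank subtraction | Benchmarks: Control and blank well means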
# NPY-Y1 antag: NPY-Y1 receptor antagonists, primary screen, cell-based; Neuropeptide Y receptor type 1 (Homo sapiens), P25929; HEK293-CNG Y1 cells, membrane potential fluorescence; NPY at EC95, then isoproterenol; inhibition, % at 3.6 µM; 200,000 compounds, 1% hits;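 active = inhibition above the campaign mean inhibition of all tested compounds plus 3 SD, cut at about 20% in these data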;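 note: 0% = DMSO wells given NPY plus isoproterenol and 100% = isoproterenol alone without NPY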
#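 Material: Y1- and CNG-channel-expressing HEK293 cells / Probe or stimulus: NPY 25 nM then isoproterenol 1 µM plus Ro 20-1724 25 µM / Doses: 3.6 µM single dose, DMSO 0.4% / Schedule: compound incubation 1 h at room temperature, readout 45 min post-stimulation / Signal: membrane potential fluorescence / Benchmarks: isoproterenol-only wells as full block versus NPY-plus-isoproterenol wells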
# NPY-Y2 antag: NPY-Y2 receptor antagonists, primary screen, cell-based | NPY-Y2 expressing cells, antagonist mode | 140,000 compounds, 0.99% hits | inhibition, % at 2.7 µM | Neuropeptide Y receptor type 2 (Homo sapiens), P49146; in the data active = inhibition above about 17%;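 note: 0% = vehicle with agonist challenge and 100% = reference antagonist with challenge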
# NPY2 pot ag: NPY-Y2 potentiators or agonists, primary screen, cell-based; Neuropeptide Y receptor type 2 (Homo sapiens), P49146; cells expressing NPY-Y2, potentiator/agonist read-out; activation, % at 3.6 µM; 220,000 compounds, 0.45% hits; AID 1359, 2008; in the data active = activation above about 27%;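 note: cells stimulated with NPY near EC25 plus isoproterenol at EC100; 0% = vehicle plus submaximal agonist and 100% = vehicle plus saturating agonist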
# NPY-Y1 confirm: NPY-Y1 potentiators or agonists, confirmation, cell-based; shares compounds with NPY1 pot ag; cell-based NPY-Y1 potentiator/agonist assay; activation, % at 3.6 µM; 280 compounds, 20% hits; in the data active = activation above about 45%;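 note: cells challenged with NPY at its EC10 plus isoproterenol stimulus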
# NPY-Y2 counter: NPY-Y2 potentiators or agonists, counter-screen for NPY-Y1 potentiator project, cell-based, fluorescence. HEK293-CNG cells, membrane-potential fluorescence (FLIPR), 1536-well. activation, % at 3.6 µM. 280 compounds, 20% hits. shares compounds with NPY1 pot ag. AID 1649, 2009; in the data active = activation above about 33%
# NPY-Y1 agonist: NPY-Y1 direct agonists without NPY, confirmation, counter-screen for NPY-Y1 potentiator project, cell-based, fluorescence | HEK293 Y1-CNGC, membrane potential fluorescence, agonist mode | shares compounds with NPY1 pot ag | 280 compounds, 50% hits | activation, % at 3.6 µM | AID 1697, 2009;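 active = percent activation above the mean of DMSO-only control wells plus 3 SD of those wells, cut at about 18% in these data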;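 note: cells challenged with isoproterenol plus Ro 20-1724 with no NPY in test wells; Y1 agonism lowers isoproterenol-driven cAMP and reduces probe fluorescence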
# NPY-Y2 ag: NPY-Y2 direct agonists without NPY, counter-screen for NPY-Y1 potentiator project, cell-based, fluorescence. activation, % at 3.6 µM. AID 1698, 2009. 280 compounds, 67% hits. shares compounds with NPY1 pot ag. HEK293 Y2-CNGC, membrane potential fluorescence, agonist mode;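 active = activation above the solvent-only control wells' mean plus 3 SD, cut at about 11% in these data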;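 note: 0% = DMSO with isoproterenol and 100% = 40 nM NPY maximal response; agonism lowers cAMP so well fluorescence drops in active wells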
# CNGC counter: CNGC cAMP sensor activity inhibitors, counter-screen for NPY-Y1 potentiator/agonist project, cell-based, HEK293-CNG parental, membrane potential fluorescence, Y1 set. isoproterenol cAMP. shares compounds with NPY1 pot ag. 280 compounds, 42% hits. AID 1704, 2009. inhibition, % at 3.6 µM;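 active = inhibition above the mean of stimulated solvent-only control wells plus 3 SD, cut at about 22% in these data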;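 note: 0% = isoproterenol-stimulated DMSO wells and 100% = unstimulated DMSO wells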
# Active calls of the source: *; / = not tested or not shown. An excerpt weighted towards active compounds, which were near 2.8% of everything screened.
SMILES,NPY1 pot ag,Measles CPE,MDM2 E3 inh,NPY-Y1 antag,NPY-Y2 antag,NPY2 pot ag,NPY-Y1 confirm,NPY-Y2 counter,NPY-Y1 agonist,NPY-Y2 ag,CNGC counter
Cc1ccc(C2CC(C(F)(F)F)n3nc(C(=O)NCc4ccco4)cc3N2)cc1 (stereo unspecified),-5,10,-13,-7,4,5,/,/,/,/,/
CCOC(=O)Cn1c(=O)oc2cc(S(=O)(=O)NCc3cccs3)ccc21,33*,1,-9,-9,2,27,48*,27,46*,29*,61*
S=c1[nH]nc(-c2cccnc2)o1,1,18,0,5,0,3,/,/,/,/,/
C=CCNCCOc1ccc(C)cc1[N+](=O)[O-],39*,/,0,-2,/,4,0,5,-2,4,3
COc1cccc(/C=C/C(=O)Nc2ccccc2N2CCOCC2)c1,-2,/,-10,-3,/,11,/,/,/,/,/
COC(=O)[C@@H]1CC[C@H](C)[C@@H](c2ccc(C)cc2)N1C(=O)c1ccc(/C=N/OC[C@@H](O)[C@H]2O[C@@H]3OC(C)(C)O[C@@H]3[C@H]2O)cc1,39*,7,/,-3,0,16,6,0,-2,6,-10
Cc1ccc(S(=O)(=O)N(CC(=O)N2CCC(C)CC2)Cc2ccccc2F)cc1,79*,24,-4,3,1,20,-5,0,-10,-6,1
CC(NC(=O)C1CCC(CNS(=O)(=O)c2ccccc2)CC1)c1ccc2c(c1)OCCO2 (stereo unspecified),-5,/,-13,-4,/,-23,/,/,/,/,/
O=C(COc1ccc(Cl)cc1Cl)NCCSc1ccc(Cl)cc1,91*,5,-7,18,7,-33,-36,-23,-21,-1,-26
Cc1ccc(CNC(=O)/C=C/c2c(Cl)cccc2Cl)cc1,-9,4,-5,-4,2,0,/,/,/,/,/
CC(=O)Nc1ccc(C(=O)Cn2c3[n+](c4c(F)c(F)ccc42)CCCCC3)cc1,15,/,-4,1,/,4,/,/,/,/,/
COc1ccc(OC)c(NC(=O)COC(=O)c2c3c(nc4ccccc24)CCCC3)c1,-31,4,/,8,11,-13,/,/,/,/,/
NNC(=O)C(Cc1c[nH]c2ccccc12)NC(=O)c1ccccc1 (stereo unspecified),18,/,-10,/,/,2,/,/,/,/,/
O=S(=O)(Nc1ncn[nH]1)c1ccc2ccccc2c1,-59,9,-19,8,11,-28,/,/,/,/,/
CC(=O)c1ccc(NC(=S)NC(C)c2ccc(Cl)cc2Cl)cc1 (stereo unspecified),37*,/,-5,-5,/,25,48*,27,37*,35*,36*
